Laboratory results from ChEMBL document CHEMBL2331504, “New pyrazole derivatives containing 1,2,4-triazoles and benzoxazoles as potent antimicrobial and analgesic agents” (2013).
Converted amounts (≈) assume the structure as drawn.

Legend:
Type in all cases: functional
Rattus norvegicus [1] = experiment: Analgesic activity against Wistar albino rat at 200 mg/kg, ip measured immediately after 120 mins post compound treatment by tail flick method (reference value: 2.22 +/- 0.07 %); settings: 2 h, route intraperitoneal, read-out: INH
Rattus norvegicus [2] = experiment: Analgesic activity against Wistar albino rat at 200 mg/kg, ip measured immediately after 60 mins post compound treatment by tail flick method (reference value: 4.18 +/- 0.13 %); settings: 1 h, route intraperitoneal, read-out: INH
Rattus norvegicus [3] = experiment: Analgesic activity against Wistar albino rat at 200 mg/kg, ip measured immediately after 30 mins post compound treatment by tail flick method (reference value: 4.20 +/- 0.12 %); settings: 0.5 h, route intraperitoneal
Rattus norvegicus [4] = experiment: Analgesic activity against Wistar albino rat at 200 mg/kg, ip measured immediately after compound administration by tail flick method (reference value: 1.9 +/- 0.12 %); settings: route intraperitoneal, read-out: INH
Candida albicans = experiment: Antimicrobial activity against Candida albicans after 16 hrs by serial dilution method
How it was run: (§1)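 Tube broth serial dilution in trypticase soya broth, from 1 mg/mL DMF stocks. Cultures were grown 6 h at 37 °C, adjusted to a McFarland standard, then diluted to a 10^5 cfu/mL inoculum. Tubes were incubated 16 h at 37 °C, alongside inoculum and broth controls and ceftriaxone or fluconazole reference. MIC was read as the tubes showing no visible growth.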

Pseudomonas aeruginosa = experiment: Antimicrobial activity against Pseudomonas aeruginosa after 16 hrs by serial dilution method; how it was run: as §1
Escherichia coli = experiment: Antimicrobial activity against Escherichia coli after 16 hrs by serial dilution method; how it was run: as §1
Bacillus subtilis = experiment: Antimicrobial activity against Bacillus subtilis after 16 hrs by serial dilution method; how it was run: as §1
Staphylococcus aureus = experiment: Antimicrobial activity against Staphylococcus aureus after 16 hrs by serial dilution method; how it was run: as §1
Rattus norvegicus [5] = experiment: Analgesic activity against Wistar albino rat at 2 mg/kg, ip measured immediately after 120 mins post compound treatment by tail flick method (reference value: 2.22 +/- 0.07 %); settings: 2 h, route intraperitoneal
Rattus norvegicus [6] = experiment: Analgesic activity against Wistar albino rat at 2 mg/kg, ip measured immediately after 60 mins post compound treatment by tail flick method (reference value: 4.18 +/- 0.13 %); settings: 1 h, route intraperitoneal
Rattus norvegicus [7] = experiment: Analgesic activity against Wistar albino rat at 2 mg/kg, ip measured immediately after 30 mins post compound treatment by tail flick method (reference value: 4.20 +/- 0.12 %); settings: 0.5 h, route intraperitoneal
Rattus norvegicus [8] = experiment: Analgesic activity against Wistar albino rat at 2 mg/kg, ip measured immediately after compound administration by tail flick method (reference value: 1.9 +/- 0.12 %); settings: route intraperitoneal

| Compound | tail flick reaction time at 200 mg/kg (Rattus norvegicus [1]) [%] | tail-flick reaction time at 200 mg/kg (Rattus norvegicus [2]) [%] | inhibition in vivo at 200 mg/kg (Rattus norvegicus [3]) [%] | tail-flick reaction time at 200 mg/kg (Rattus norvegicus [4]) [%] | MIC (Candida albicans) [µg/mL] | MIC (Pseudomonas aeruginosa) [µg/mL] | MIC (Escherichia coli) [µg/mL] | MIC (Bacillus subtilis) [µg/mL] | MIC (Staphylococcus aureus) [µg/mL] | inhibition in vivo at 2 mg/kg (Rattus norvegicus [5]) [%] | inhibition in vivo at 2 mg/kg (Rattus norvegicus [6]) [%] | inhibition in vivo at 2 mg/kg (Rattus norvegicus [7]) [%] | inhibition in vivo at 2 mg/kg (Rattus norvegicus [8]) [%] |
| --- | --- | --- | --- | --- | --- | --- | --- | --- | --- | --- | --- | --- | --- |
| Cc1ccc(-c2nnc(S)n2/N=C/c2c[nH]nc2-c2ccc(Cl)cc2Cl)cn1 | 2.98 | 4.15 | 3.5 | 2.93 | 6.25 (≈ 14.5 µM) | 1.61 (≈ 3.75 µM) | 3.12 (≈ 7.26 µM) | 1.61 (≈ 3.75 µM) | 3.12 (≈ 7.26 µM) |  |  |  |  |
| O=C(CSc1nc2ccccc2o1)N/N=C/c1c[nH]nc1-c1ccc(Cl)cc1Cl | 3.62 | 3.45 | 3.38 | 2.27 | 12.5 (≈ 28 µM) | 6.25 (≈ 14 µM) | 3.12 (≈ 7 µM) | 6.25 (≈ 14 µM) | 12.5 (≈ 28 µM) |  |  |  |  |
| CSc1ccc(-c2n[nH]cc2/C=N/NC(=O)CSc2nc3ccccc3o2)cc1 | 3.83 | 3.53 | 3.15 | 3.05 | 12.5 (≈ 29.5 µM) | 6.25 (≈ 14.8 µM) | 6.25 (≈ 14.8 µM) | 12.5 (≈ 29.5 µM) | 6.25 (≈ 14.8 µM) |  |  |  |  |
| O=C(CSc1nc2ccccc2o1)N/N=C/c1c[nH]nc1-c1cc(Cl)sc1Cl | 3.06 | 2.93 | 2.82 | 2.55 | 25 (≈ 55.3 µM) | 6.25 (≈ 13.8 µM) | 3.12 (≈ 6.91 µM) | 3.12 (≈ 6.91 µM) | 6.25 (≈ 13.8 µM) |  |  |  |  |
| O=C(CSc1nc2ccccc2o1)N/N=C/c1c[nH]nc1-c1ccc(-c2ccccc2)cc1 | 3.63 | 3.43 | 3.27 | 3.13 | 25 (≈ 55.1 µM) | 12.5 (≈ 27.6 µM) | 25 (≈ 55.1 µM) | 12.5 (≈ 27.6 µM) | 12.5 (≈ 27.6 µM) |  |  |  |  |
| Clc1ccc(-c2n[nH]cc2/C=N/Nc2nc3cc(Cl)cc(Cl)c3o2)c(Cl)c1 | 3.2 | 3.05 | 2.92 | 2.75 | 12.5 (≈ 28.3 µM) | 3.12 (≈ 7.08 µM) | 12.5 (≈ 28.3 µM) | 6.25 (≈ 14.2 µM) | 12.5 (≈ 28.3 µM) |  |  |  |  |
| CSc1ccc(-c2n[nH]cc2/C=N/Nc2nc3cc(Cl)cc(Cl)c3o2)cc1 | 3.63 | 3.57 | 3.42 | 3.25 | 25 (≈ 59.8 µM) | 12.5 (≈ 29.9 µM) | 12.5 (≈ 29.9 µM) | 12.5 (≈ 29.9 µM) | 6.25 (≈ 14.9 µM) |  |  |  |  |
| Clc1cc(Cl)c2oc(N/N=C/c3c[nH]nc3-c3cc(Cl)sc3Cl)nc2c1 | 3.1 | 3.07 | 3.03 | 2.98 | 12.5 (≈ 28 µM) | 3.12 (≈ 6.99 µM) | 3.12 (≈ 6.99 µM) | 6.25 (≈ 14 µM) | 3.12 (≈ 6.99 µM) |  |  |  |  |
| Clc1cc(Cl)c2oc(N/N=C/c3c[nH]nc3-c3ccc(-c4ccccc4)cc3)nc2c1 | 2.95 | 2.77 | 2.65 | 2.43 | 25 (≈ 55.8 µM) | 12.5 (≈ 27.9 µM) | 12.5 (≈ 27.9 µM) | 25 (≈ 55.8 µM) | 12.5 (≈ 27.9 µM) |  |  |  |  |
| CSc1ccc(-c2n[nH]cc2/C=N/n2c(S)nnc2-c2ccncc2)cc1 | 2.9 | 2.83 | 2.77 | 2.62 | 12.5 (≈ 31.8 µM) | 6.25 (≈ 15.9 µM) | 3.12 (≈ 7.94 µM) | 3.12 (≈ 7.94 µM) | 3.12 (≈ 7.94 µM) |  |  |  |  |
| Sc1nnc(COc2cccc3ccccc23)n1/N=C/c1c[nH]nc1-c1ccc(Cl)cc1Cl | 3.08 | 2.25 | 2.93 | 2.85 | 12.5 (≈ 25.2 µM) | 1.61 (≈ 3.26 µM) | 3.12 (≈ 6.31 µM) | 3.12 (≈ 6.31 µM) | 6.25 (≈ 12.6 µM) |  |  |  |  |
| Sc1nnc(COc2cccc3ccccc23)n1/N=C/c1c[nH]nc1-c1cc(Cl)sc1Cl | 2.2 | 2.28 | 2.52 | 2.67 | 6.25 (≈ 12.5 µM) | 1.61 (≈ 3.22 µM) | 3.12 (≈ 6.23 µM) | 1.61 (≈ 3.22 µM) | 1.61 (≈ 3.22 µM) |  |  |  |  |
| CC(C)=CCN1CC[C@]2(C)c3cc(O)ccc3C[C@H]1[C@H]2C [(+)-PENTAZOCINE] |  |  |  |  |  |  |  |  |  | 2.22 | 2.18 | 2.17 | 1.9 |
| CO/N=C(\C(=O)N[C@@H]1C(=O)N2C(C(=O)O)=C(CSc3nc(=O)c(O)nn3C)CS[C@H]12)c1csc(N)n1 [CEFTRIAXONE] |  |  |  |  |  | 1.61 (≈ 2.91 µM) | 1.61 (≈ 2.91 µM) | 1.61 (≈ 2.91 µM) | 3.12 (≈ 5.63 µM) |  |  |  |  |
| OC(Cn1cncn1)(Cn1cncn1)c1ccc(F)cc1F [FLUCONAZOLE] |  |  |  |  | 6.25 (≈ 20.4 µM) |  |  |  |  |  |  |  |  |
